Active and inactive are the calls of the source. The calls are words filed in the database; no cut-off is given here.

Experiment [1] has as its system Serratia marcescens. Description: Antibacterial activity against Serratia marcescens ATCC 25419 at […]. Format: functional, organism-based. The gist of the method:
(§1)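 Agar-overlay disk diffusion. Strains grown in LB broth 24 h at 37 °C; 0.3 mL broth culture in 2.7 mL LB soft agar (0.7%) poured over LB hard agar (1.5%). 8 mm paper disks loaded with 10 μL of 2 μg/μL sample; ampicillin (5 μg/μL) positive control, solvent negative control. Plates incubated 37 °C, 24 h, then inhibition assessed.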

In experiment [2] the test system is Salmonella enterica subsp. enterica. The experiment can be described thus: Antibacterial activity against Salmonella enteritidis ATCC 13076 at […]. The experiment is classed as functional, organism-based. The following applies: Salmonella enterica subsp. enterica serovar Enteritidis. The gist of the method:
as §1

Experiment [3] relates to Shigella sonnei. The experiment can be described thus: Antibacterial activity against Shigella sonnei ATCC 11060 at […]. Format: functional, organism-based. The gist of the method: as §1
The subject of experiment [4] is RAW264.7. The experiment can be described thus: Antiinflammatory activity in mouse RAW264.7 cells assessed as reduction of LPS-induced iNOS protein level at 10 uM by immunoblot analysis relative to control. The experiment is classed as functional. Set-up: scale not given: the % may be the effect or the level left. The gist of the method:
(§2)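 Murine RAW 264.7 macrophages stimulated with E. coli LPS (0.01 μg/mL) for 16 h with or without sample (10 μM). Lysates from cells washed in ice-cold PBS; equal protein run on SDS-PAGE, transferred to PVDF, probed with anti-iNOS or anti-COX-2 (1:1000, 180 min); β-actin blotted. Band intensity expressed relative to LPS-alone group (100%); mean ± SEM, n = 5.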
For orientation: A western blot detects proteins with antibodies after separation by electrophoresis.

Experiment [5] has as its system Klebsiella aerogenes. The experiment can be described thus: Antibacterial activity against Enterobacter aerogenes ATCC 13048 at […]. Format: functional, organism-based. The gist of the method:
as §1

Experiment [6] has as its system RAW264.7. Description: Antiinflammatory activity in mouse RAW264.7 cells assessed as reduction of LPS-induced COX2 protein level at 10 uM by immunoblot analysis relative to control. The experiment is classed as functional. The gist of the method:
as §2

On to `CCCCCCCCCCCCCCCCCC[C@@H](O)C(=O)N[C@@H](CO[C@@H]1O[C@H](CO)[C@@H](O)[C@H](O)[C@H]1O)[C@H](O)/C=C/CC/C=C(\C)CCCCCCCCC`, for which the result in experiment [1], in experiment [2], in experiment [3], in experiment [5] and in experiment [6] was inactive. In addition, in experiment [4], the Activity is listed as 25.8%.
In the case of `O=C(/C=C/c1ccc(O)c(O)c1)OCCc1ccccc1` [CAFFEIC ACID PHENETHYL ESTER], the Activity is on record as 1.5% in experiment [4] and 70.2% in experiment [6].
Take `CCCCCCCCCCCCCC[C@@H](O)C(=O)N[C@@H](CO[C@@H]1O[C@H](CO)[C@@H](O)[C@H](O)[C@H]1O)[C@H](O)/C=C/CC/C=C(\C)CCCCCCCCC`: the outcome in experiment [1], in experiment [2], in experiment [3] and in experiment [5] was inactive. For the same molecule, the Activity in experiment [4] is listed as 20.3%; in experiment [6], 64.3%.
As to `CCCCCCCCCCCCC/C=C/[C@@H](O)[C@H](CO)NC(C)=O`, the outcome in experiment [1], in experiment [2], in experiment [3] and in experiment [5] was inactive. The Activity is reported as 46.9% in experiment [4] and 77.2% in experiment [6].
For `CCCCCCC/C=C/C(C)=C/CC/C=C/[C@@H](O)[C@H](CO[C@H]1O[C@H](CO)[C@@H](O)[C@H](O)[C@H]1O)NC(=O)[C@H](O)/C=C/CCCCCCCCCCCCCC` [SARCOEHRENOSIDE A], the result in experiment [1], in experiment [2], in experiment [3], in experiment [5] and in experiment [6] was inactive. In experiment [4], the Activity worked out at 47.3%.
Regarding `CCCCCCCCCCCCCCCCCCCC[C@@H](O)C(=O)N[C@@H](CO[C@@H]1O[C@H](CO)[C@@H](O)[C@H](O)[C@H]1O)[C@H](O)/C=C/CC/C=C(\C)CCCCCCCCC`, the result in experiment [1], in experiment [2], in experiment [3] and in experiment [5] was inactive.
Regarding `CCCCCCCCCCCCCCCCCCC[C@@H](O)C(=O)N[C@@H](CO[C@@H]1O[C@H](CO)[C@@H](O)[C@H](O)[C@H]1O)[C@H](O)/C=C/CC/C=C(\C)CCCCCCCCC` [SARCOEHRENOSIDE B], the outcome in experiment [1], in experiment [2], in experiment [3], in experiment [5] and in experiment [6] was inactive. The Activity in experiment [4] came out at 46.5%.
